From ChEMBL document CHEMBL2069284, “Synthesis and selective anticancer activity of steroidal glycoconjugates” (Eur J Med Chem, 2012)
pIC50: −log10 of the molar value.

Tests used:
[1] = system: HeLa; test: Antiproliferative activity against human HeLa cells after 24 hrs by crystal violet staining-based method; assay type: functional, cell-based
Method in brief: (§1)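 Cells were cultured in RPMI-1640 with 5% newborn calf serum and benzylpenicillin at 37 °C, 5% CO2, and used in exponential growth. Cells were seeded at 7500/well, grown 24 h, then exposed to a concentration range. Controls received 1% DMSO vehicle. After 24 h, growth was read by crystal violet staining as absorbance at 590 nm, and IC50 was derived.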

[2] = system: HeLa; test: Cytotoxicity against human HeLa cells assessed as LDH release at antiproliferative IC50 after 24 hrs; assay type: cell-based
Method in brief: (§2)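 Membrane damage was measured as LDH released into the culture supernatant 24 h after treatment; Triton X-100 lysis served as the total-lysis reference and DMSO as the vehicle control. For HeLa, CaSki and ViBo, 7500 cells/well were seeded and the medium was replaced after 24 h before treatment. Data are mean ± SD of three independent experiments in triplicate, analyzed by ANOVA with Tukey's test.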

[3] = Cytotoxicity against human ViBo cells assessed as LDH release at antiproliferative IC50 after 24 hrs; assay type: cell-based; method in brief: as §2
[4] = (§3) Antiproliferative activity against human ViBo cells after 24 hrs by crystal violet staining-based method; assay type: functional, cell-based; method in brief: as §1
[5] = system: ViBo; test: as §3; assay type: functional, cell-based; method in brief: as §1
[6] = system: PBMC; test: Antiproliferative activity against PHA-stimulated and CFSE-labeled human PBMC assessed as proliferation of enriched lymphocyte population at antiproliferative IC50 after 72 hrs by flow cytometric analysis (reference value: 90.13%); assay type: cell-based
Method in brief: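 Enriched lymphocytes from a normal blood donor were obtained by removing cells adherent after 1 h at 37 °C, 5% CO2, then resuspended in RPMI-1640 at 1 × 10⁶ cells/mL. Cells were CFSE-labeled for 15 min at room temperature in the dark, PHA-stimulated and/or treated, and plated at 2 × 10⁵ cells/well with five replicates. After 72 h at 37 °C, cells were PBS-washed, fixed in 1% formaldehyde, and analyzed by flow cytometry (≥20,000 events).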

[7] = system: Ca-Ski; test: Cytotoxicity against human CaSki cells assessed as LDH release at antiproliferative IC50 after 24 hrs; assay type: cell-based; method in brief: as §2
[8] = Cytotoxicity against human lymphocytes assessed as LDH release at antiproliferative IC50 after 24 hrs; assay type: cell-based; conditions: lymphocyte; method in brief: as §2
[9] = system: Ca-Ski; test: Antiproliferative activity against human CaSki cells after 24 hrs by crystal violet staining-based method; assay type: functional, cell-based; method in brief: as §1

Row | Compound | pIC50 [1] | inhibition [1] | Activity [2] | Activity [3] | pIC50 [4] | inhibition [5] | Activity [6] [%] | Activity [7] | Activity [8] | pIC50 [9] | inhibition [9]
1 | C[C@@H]1CC[C@@]2(OC1)O[C@H]1C[C@H]3[C@@H]4CC=C5C[C@@H](O[C@@H]6O[C@H](CO)[C@@H](O)[C@H](O)[C@H]6N)CC[C@]5(C)[C@H]4CC[C@]3(C)[C@H]1[C@@H]2C.Cl | 4.39 | Dose-dependent effect | Non-toxic | Non-toxic | 4.09 | Dose-dependent effect | 78.76 | Non-toxic | Non-toxic | 4.39 | Dose-dependent effect
2 | CC(=O)N[C@H]1[C@H](O[C@H]2CC[C@@]3(C)[C@@H](CC[C@@H]4[C@@H]3CC(=O)[C@]3(C)[C@@H]5[C@H](C[C@@H]43)O[C@]3(CC[C@@H](C)CO3)[C@H]5C)C2)O[C@H](CO)[C@@H](O)[C@@H]1O | 3.89 | Dose-dependent effect | Non-toxic | Non-toxic | < 3.85 | Dose-dependent effect | 75.59 | Non-toxic | Non-toxic | 3.87 | Dose-dependent effect
3 | CC(=O)N[C@H]1[C@H](O[C@H]2CC[C@@]3(C)C(=CC[C@H]4[C@@H]5C[C@@H]6O[C@]7(CC[C@@H](C)CO7)[C@@H](C)[C@@H]6[C@@]5(C)CC[C@@H]43)C2)O[C@H](CO)[C@@H](O)[C@@H]1O | 4.09 | Dose-dependent effect | Non-toxic | Non-toxic | 4.09 | Dose-dependent effect | 72.58 | Non-toxic | Non-toxic | 4.10 | Dose-dependent effect
